Assay results as given in ChEMBL document CHEMBL3734675, “Synthesis, antimycobacterial and antibacterial activity of fluoroquinolone derivatives containing an 3-alkoxyimino-4-(cyclopropylanimo)methylpyrrolidine moiety” (2015).
Values after ≈ are worked out from the molar mass of the structure shown.

What was measured:
Type in all cases: functional
[1] = system: Mycobacterium tuberculosis; assay: Antimycobacterial activity against Mycobacterium tuberculosis H37Rv ATCC 27294 incubated for 7 days by microplate Alamar Blue assay; details: H37Rv ATCC 27294, 168 h
How it was run: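 Fluorescence read-out. MIC is the lowest concentration that reduces fluorescence by at least 90% relative to the mean of replicate bacterium-only controls. Isoniazid and rifampicin were included as reference drugs.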

Escherichia coli [2] = assay: Antibacterial activity against Escherichia coli ATCC 25922 after 18 to 24 hrs by two-fold serial dilution method
How it was run: (§1)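 Twofold serial dilution in agar media against Gram-positive and Gram-negative strains. Plates incubated at 35 °C for 18–24 h. MIC read as the lowest compound concentration giving complete inhibition of bacterial growth.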

Escherichia coli [3] = assay: Antibacterial activity against extended-spectrum beta-lactamase producing Escherichia coli 14-1 after 18 to 24 hrs by two-fold serial dilution method; how it was run: as §1
Escherichia coli [4] = assay: Antibacterial activity against extended-spectrum beta-lactamase producing Escherichia coli 14-2 after 18 to 24 hrs by two-fold serial dilution method; how it was run: as §1
Escherichia coli [5] = assay: Antibacterial activity against Escherichia coli 14-1 after 18 to 24 hrs by two-fold serial dilution method; how it was run: as §1
Escherichia coli [6] = assay: Antibacterial activity against Escherichia coli 14-2 after 18 to 24 hrs by two-fold serial dilution method; how it was run: as §1
Klebsiella pneumoniae [7] = assay: Antibacterial activity against extended-spectrum beta-lactamase producing Klebsiella pneumoniae 14-17 after 18 to 24 hrs by two-fold serial dilution method; how it was run: as §1
Klebsiella pneumoniae [8] = assay: Antibacterial activity against extended-spectrum beta-lactamase producing Klebsiella pneumoniae 14-18 after 18 to 24 hrs by two-fold serial dilution method; how it was run: as §1
Klebsiella pneumoniae [9] = assay: Antibacterial activity against extended-spectrum beta-lactamase producing Klebsiella pneumoniae 14-19 after 18 to 24 hrs by two-fold serial dilution method; how it was run: as §1
Klebsiella pneumoniae [10] = assay: Antibacterial activity against Klebsiella pneumoniae 14-1 after 18 to 24 hrs by two-fold serial dilution method; how it was run: as §1
Klebsiella pneumoniae [11] = assay: Antibacterial activity against Klebsiella pneumoniae 14-2 after 18 to 24 hrs by two-fold serial dilution method; how it was run: as §1
Klebsiella pneumoniae [12] = assay: Antibacterial activity against Klebsiella pneumoniae 14-3 after 18 to 24 hrs by two-fold serial dilution method; how it was run: as §1
Klebsiella pneumoniae [13] = assay: Antibacterial activity against Klebsiella pneumoniae 14-4 after 18 to 24 hrs by two-fold serial dilution method; how it was run: as §1
Pseudomonas aeruginosa [14] = assay: Antibacterial activity against Pseudomonas aeruginosa ATCC 27853 after 18 to 24 hrs by two-fold serial dilution method; how it was run: as §1
Pseudomonas aeruginosa [15] = assay: Antibacterial activity against Pseudomonas aeruginosa 14-9 after 18 to 24 hrs by two-fold serial dilution method; how it was run: as §1
Pseudomonas aeruginosa [16] = assay: Antibacterial activity against Pseudomonas aeruginosa 14-14 after 18 to 24 hrs by two-fold serial dilution method; how it was run: as §1
Pseudomonas aeruginosa [17] = assay: Antibacterial activity against Pseudomonas aeruginosa 14-15 after 18 to 24 hrs by two-fold serial dilution method; how it was run: as §1
Pseudomonas aeruginosa [18] = assay: Antibacterial activity against Pseudomonas aeruginosa 14-16 after 18 to 24 hrs by two-fold serial dilution method; how it was run: as §1
Staphylococcus aureus [19] = assay: Antibacterial activity against Staphylococcus aureus CMCC 26003 after 18 to 24 hrs by two-fold serial dilution method; how it was run: as §1
Staphylococcus aureus [20] = assay: Antibacterial activity against methicillin-sensitive Staphylococcus aureus 14-1 after 18 to 24 hrs by two-fold serial dilution method; how it was run: as §1
Staphylococcus aureus [21] = assay: Antibacterial activity against methicillin-sensitive Staphylococcus aureus 14-3 after 18 to 24 hrs by two-fold serial dilution method; how it was run: as §1
Staphylococcus aureus [22] = assay: Antibacterial activity against methicillin-sensitive Staphylococcus aureus 14-4 after 18 to 24 hrs by two-fold serial dilution method; how it was run: as §1
Staphylococcus aureus [23] = assay: Antibacterial activity against methicillin-resistant Staphylococcus aureus 14-4 after 18 to 24 hrs by two-fold serial dilution method
How it was run: (§2)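 Agar media, standard twofold serial dilution. MIC is the lowest concentration giving complete inhibition of bacterial growth after incubation at 35 °C for 18–24 h. Ciprofloxacin and levofloxacin were run as comparators.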

Staphylococcus aureus [24] = assay: Antibacterial activity against methicillin-resistant Staphylococcus aureus 14-5 after 18 to 24 hrs by two-fold serial dilution method; how it was run: as §2
[25] = system: Staphylococcus epidermidis; assay: Antibacterial activity against methicillin-sensitive Staphylococcus epidermidis 14-2 after 18 to 24 hrs by two-fold serial dilution method; how it was run: as §1
[26] = system: Staphylococcus epidermidis; assay: Antibacterial activity against methicillin-resistant Staphylococcus epidermidis 14-21 after 18 to 24 hrs by two-fold serial dilution method; how it was run: as §2
[27] = system: Staphylococcus epidermidis; assay: Antibacterial activity against methicillin-resistant Staphylococcus epidermidis 14-22 after 18 to 24 hrs by two-fold serial dilution method; how it was run: as §2
[28] = system: Staphylococcus epidermidis; assay: Antibacterial activity against methicillin-resistant Staphylococcus epidermidis 14-37 after 18 to 24 hrs by two-fold serial dilution method; how it was run: as §2
[29] = system: Staphylococcus epidermidis; assay: Antibacterial activity against methicillin-resistant Staphylococcus epidermidis 14-39 after 18 to 24 hrs by two-fold serial dilution method; how it was run: as §2
Streptococcus pneumoniae = assay: Antibacterial activity against methicillin-resistant Streptococcus pneumoniae ATCC 19615 after 18 to 24 hrs by two-fold serial dilution method; how it was run: as §2
Enterococcus faecium [30] = assay: Antibacterial activity against Enterococcus faecium 14-2 after 18 to 24 hrs by two-fold serial dilution method; how it was run: as §1
Enterococcus faecium [31] = assay: Antibacterial activity against Enterococcus faecium 14-5 after 18 to 24 hrs by two-fold serial dilution method; how it was run: as §1
Enterococcus faecium [32] = assay: Antibacterial activity against Enterococcus faecium 14-6 after 18 to 24 hrs by two-fold serial dilution method; how it was run: as §1
Enterococcus faecalis [33] = assay: Antibacterial activity against Enterococcus faecalis 14-1 after 18 to 24 hrs by two-fold serial dilution method; how it was run: as §1
Enterococcus faecalis [34] = assay: Antibacterial activity against Enterococcus faecalis 14-2 after 18 to 24 hrs by two-fold serial dilution method; how it was run: as §1

Row | Compound | MIC90 [1] [mg/L] | MIC (Escherichia coli [2]) [mg/L] | MIC (Escherichia coli [3]) [mg/L] | MIC (Escherichia coli [4]) [mg/L] | MIC (Escherichia coli [5]) [mg/L] | MIC (Escherichia coli [6]) [mg/L] | MIC (Klebsiella pneumoniae [7]) [mg/L] | MIC (Klebsiella pneumoniae [8]) [mg/L] | MIC (Klebsiella pneumoniae [9]) [mg/L] | MIC (Klebsiella pneumoniae [10]) [mg/L] | MIC (Klebsiella pneumoniae [11]) [mg/L] | MIC (Klebsiella pneumoniae [12]) [mg/L] | MIC (Klebsiella pneumoniae [13]) [mg/L] | MIC (Pseudomonas aeruginosa [14]) [mg/L] | MIC (Pseudomonas aeruginosa [15]) [mg/L] | MIC (Pseudomonas aeruginosa [16]) [mg/L] | MIC (Pseudomonas aeruginosa [17]) [mg/L] | MIC (Pseudomonas aeruginosa [18]) [mg/L] | MIC (Staphylococcus aureus [19]) [mg/L] | MIC (Staphylococcus aureus [20]) [mg/L] | other results
1 | CCO/N=C1/CN(c2c(F)cc3c(=O)c(C(=O)O)cn4c3c2OC[C@@H]4C)CC1(C)CNC1CC1 (stereo not given in full) | 2.76 (≈ 5.84 µM) | 2 (≈ 4.23 µM) | 8 (≈ 16.9 µM) | > 128 | > 128 | > 128 | 32 (≈ 67.7 µM) | 32 (≈ 67.7 µM) | 32 (≈ 67.7 µM) | 64 (≈ 135 µM) | 64 (≈ 135 µM) | > 128 | > 128 | 64 (≈ 135 µM) | 64 (≈ 135 µM) | 128 (≈ 271 µM) | 64 (≈ 135 µM) | 64 (≈ 135 µM) | < 0.008 | 4 (≈ 8.47 µM) | MIC (Staphylococcus aureus [21]): 0.03 mg/L (≈ 0.0635 µM); MIC (Staphylococcus aureus [22]): 0.06 mg/L (≈ 0.127 µM); MIC (Staphylococcus aureus [23]): 64 mg/L (≈ 135 µM); MIC (Staphylococcus aureus [24]): 16 mg/L (≈ 33.9 µM); MIC [25]: 32 mg/L (≈ 67.7 µM); MIC [26]: 8 mg/L (≈ 16.9 µM); MIC [27]: 8 mg/L (≈ 16.9 µM); MIC [28]: 4 mg/L (≈ 8.47 µM); MIC [29]: 8 mg/L (≈ 16.9 µM); MIC (Streptococcus pneumoniae): 0.25 mg/L (≈ 0.529 µM); MIC (Enterococcus faecium [30]): 16 mg/L (≈ 33.9 µM); MIC (Enterococcus faecium [31]): 4 mg/L (≈ 8.47 µM); MIC (Enterococcus faecium [32]): 16 mg/L (≈ 33.9 µM); MIC (Enterococcus faecalis [33]): 32 mg/L (≈ 67.7 µM); MIC (Enterococcus faecalis [34]): 1 mg/L (≈ 2.12 µM)
2 | CC1(CNC2CC2)CN(c2nc3c(cc2F)c(=O)c(C(=O)O)cn3-c2nc(N)c(F)cc2F)C/C1=N/OCc1ccccc1 (stereo not given) | 16 (≈ 26.3 µM) | 64 (≈ 105 µM) | > 128 | > 128 | > 128 | > 128 | > 128 | > 128 | > 128 | > 128 | > 128 | 128 (≈ 211 µM) | > 128 | 128 (≈ 211 µM) | 128 (≈ 211 µM) | 128 (≈ 211 µM) | 128 (≈ 211 µM) | > 128 | 1 (≈ 1.65 µM) | 16 (≈ 26.3 µM) | MIC (Staphylococcus aureus [21]): 8 mg/L (≈ 13.2 µM); MIC (Staphylococcus aureus [22]): 4 mg/L (≈ 6.58 µM); MIC (Staphylococcus aureus [23]): 16 mg/L (≈ 26.3 µM); MIC (Staphylococcus aureus [24]): 32 mg/L (≈ 52.7 µM); MIC [25]: 64 mg/L (≈ 105 µM); MIC [26]: 32 mg/L (≈ 52.7 µM); MIC [27]: 128 mg/L (≈ 211 µM); MIC [28]: 64 mg/L (≈ 105 µM); MIC [29]: 128 mg/L (≈ 211 µM); MIC (Streptococcus pneumoniae): 8 mg/L (≈ 13.2 µM); MIC (Enterococcus faecium [30]): 32 mg/L (≈ 52.7 µM); MIC (Enterococcus faecium [31]): > 128 mg/L; MIC (Enterococcus faecium [32]): 128 mg/L (≈ 211 µM); MIC (Enterococcus faecalis [33]): 32 mg/L (≈ 52.7 µM); MIC (Enterococcus faecalis [34]): 16 mg/L (≈ 26.3 µM)
